Experimental data from ChEMBL document CHEMBL4371074, “Discovery of Selective Matriptase and Hepsin Serine Protease Inhibitors: Useful Chemical Tools for Cancer Cell Biology” (J Med Chem, 2019).
Calls of active or inactive are those of the source. The rule behind the calls is not given here.

How the values were obtained:
[1] = target: T1, Suppressor of tumorigenicity 14 protein (Homo sapiens, UniProt Q9Y5Y6); experiment: Inhibition of recombinant human N-terminal His6-tagged matriptase catalytic domain expressed in Escherichia coli preincubated for 30 mins followed by Boc-QAR-AMC substrate addition and measured for 1 hr by fluorescence assay; details: read-out: Ki(app)
T1 sequence (Q9Y5Y6 whole entry): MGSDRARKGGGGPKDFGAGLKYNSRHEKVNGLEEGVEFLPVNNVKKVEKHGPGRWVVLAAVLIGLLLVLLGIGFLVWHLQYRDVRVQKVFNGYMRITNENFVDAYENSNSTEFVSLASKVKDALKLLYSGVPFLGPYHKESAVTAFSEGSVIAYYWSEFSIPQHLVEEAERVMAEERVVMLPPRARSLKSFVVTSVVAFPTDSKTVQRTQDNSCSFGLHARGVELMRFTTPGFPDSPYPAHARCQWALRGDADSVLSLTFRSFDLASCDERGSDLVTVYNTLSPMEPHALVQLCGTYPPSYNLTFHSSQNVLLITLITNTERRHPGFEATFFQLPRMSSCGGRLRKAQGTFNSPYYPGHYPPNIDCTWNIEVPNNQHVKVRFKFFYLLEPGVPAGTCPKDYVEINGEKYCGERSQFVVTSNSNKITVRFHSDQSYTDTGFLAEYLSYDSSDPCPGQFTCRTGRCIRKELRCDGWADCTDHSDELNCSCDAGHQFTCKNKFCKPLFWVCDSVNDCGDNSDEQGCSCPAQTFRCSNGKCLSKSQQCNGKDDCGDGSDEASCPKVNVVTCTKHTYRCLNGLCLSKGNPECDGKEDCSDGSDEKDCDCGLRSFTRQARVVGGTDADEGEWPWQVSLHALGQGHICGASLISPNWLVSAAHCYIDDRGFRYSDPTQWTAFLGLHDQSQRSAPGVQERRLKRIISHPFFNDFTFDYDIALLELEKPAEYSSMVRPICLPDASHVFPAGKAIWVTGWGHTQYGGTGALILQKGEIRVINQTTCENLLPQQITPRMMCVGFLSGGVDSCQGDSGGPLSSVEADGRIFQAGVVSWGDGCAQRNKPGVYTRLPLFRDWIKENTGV
Summary of the method: (§1)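 HGFA was at 7.5 nM with Boc-QLR-AMC (Km 37 µM). Matriptase was at 0.2 nM and hepsin at 0.3 nM, both with Boc-QAR-AMC (Km 93 and 156 µM). Hepsin was pre-activated for 24 h at 37°C. Eleven inhibitor concentrations (0-20 µM, 2% DMSO) were given 30 min RT before substrate at Km. Fluorescence was read at ex 380/em 460 nm. IC50 came from a four-parameter fit, mean of three experiments.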

Homo sapiens [2] = species: Homo sapiens; experiment: Selectivity ratio of Ki(app) for recombinant human N-terminal His6-tagged matriptase catalytic domain expressed in Escherichia coli to Ki(app) for recombinant human C-terminal His10-tagged hepsin catalytic domain
Serine protease hepsin [3] = target: T2, Serine protease hepsin (Homo sapiens, UniProt P05981); experiment: Inhibition of recombinant human C-terminal His10-tagged hepsin catalytic domain preincubated for 30 mins followed by Boc-QAR-AMC substrate addition and measured for 1 hr by fluorescence assay; details: read-out: Ki(app); summary of the method: as §1
[4] = target: T3, Hepatocyte growth factor activator serine protease (Homo sapiens, UniProt Q04756); experiment: Inhibition of HGFA catalytic domain (unknown origin) preincubated for 30 mins followed by Boc-QLR-AMC substrate addition and measured for 1 hr by fluorescence assay; details: read-out: Ki(app)
T3 sequence (Q04756 whole entry): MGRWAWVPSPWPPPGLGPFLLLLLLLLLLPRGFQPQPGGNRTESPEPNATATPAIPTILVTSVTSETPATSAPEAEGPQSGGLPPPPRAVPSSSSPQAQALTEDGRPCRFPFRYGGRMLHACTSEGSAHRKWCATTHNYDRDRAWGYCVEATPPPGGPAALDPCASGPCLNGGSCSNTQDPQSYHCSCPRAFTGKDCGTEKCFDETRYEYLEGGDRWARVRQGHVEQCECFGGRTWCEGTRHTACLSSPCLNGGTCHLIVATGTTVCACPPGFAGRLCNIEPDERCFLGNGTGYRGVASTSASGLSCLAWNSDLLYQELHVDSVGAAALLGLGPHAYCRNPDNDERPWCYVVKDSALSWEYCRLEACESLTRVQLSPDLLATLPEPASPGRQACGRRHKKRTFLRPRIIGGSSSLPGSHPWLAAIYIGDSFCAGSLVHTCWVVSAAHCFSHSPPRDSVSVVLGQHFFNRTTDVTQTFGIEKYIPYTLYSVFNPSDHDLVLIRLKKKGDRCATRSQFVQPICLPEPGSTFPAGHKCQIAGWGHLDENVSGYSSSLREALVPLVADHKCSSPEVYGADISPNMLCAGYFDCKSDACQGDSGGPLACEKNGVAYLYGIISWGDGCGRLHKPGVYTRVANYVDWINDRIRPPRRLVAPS

Homo sapiens [5] = species: Homo sapiens; experiment: Selectivity ratio of Ki(app) for recombinant human C-terminal His10-tagged hepsin catalytic domain to Ki(app) for recombinant human N-terminal His6-tagged matriptase catalytic domain expressed in Escherichia coli
Serine protease hepsin [6] = target: T2, Serine protease hepsin; experiment: Inhibition of hepsin (unknown origin) expressed in MCF10A cells preincubated for 30 mins followed by Boc-QRR-AMC substrate addition and measured for 1 hr by fluorescence assay
Serine protease hepsin [7] = target: T2, Serine protease hepsin; experiment: Inhibition of hepsin (unknown origin) expressed in MCF10A cells assessed as reduction in desmosomal cadherin desmoglein 2 loss at 1 uM after 45 mins by Hoechst 33258 staining based immunofluorescence microscopic method; assay type: cell-based
Summary of the method: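 MCF10A-Indu20-hepsin cells were grown as 2D monolayers on coverslips, with or without doxycycline induction, and pretreated with inhibitor at 1 µM. They were fixed and permeabilized in ice-cold methanol for 5 min and blocked in 0.1% BSA/PBS for 30 min. Staining used anti-desmoglein 2 and anti-hepsin, then Alexa secondaries for 45 min RT, with Hoechst nuclei. Confocal images were scored; cells with pericellular desmoglein 2 on at least two sides counted positive.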

SMILES	Ki [1] [nM]	Ratio Ki(app) (Homo sapiens [2])	Ki (Serine protease hepsin [3]) [nM]	Ki [4] [nM]	Ratio Ki(app) (Homo sapiens [5])	IC50 (Serine protease hepsin [6]) [nM]	inhibition (Serine protease hepsin [7])
CC(=O)N[C@@H](CO)C(=O)N[C@@H](CCCCN)C(=O)N[C@@H](CC(C)C)C(=O)N[C@@H](CCCNC(=N)N)C(=O)c1nc2ccccc2s1	3.1	19					
N=C(N)NCCC[C@H](NC(=O)[C@H](Cc1ccccc1)NC(=O)OCC1c2ccccc2-c2ccccc21)C(=O)c1nc2ccccc2s1	188		764		4		
N=C(N)NCCC[C@H](NC(=O)[C@H](CCC(=O)O)NC(=O)OCC1c2ccccc2-c2ccccc21)C(=O)c1nc2ccccc2s1	7.2		372	> 10000	52		
N=C(N)NCCC[C@H](NC(=O)CNC(=O)OCC1c2ccccc2-c2ccccc21)C(=O)c1nc2ccccc2s1				9370	6390	> 10000	inactive
N=C(N)NCCC[C@H](NC(=O)[C@H](CCCCN)NC(=O)OCC1c2ccccc2-c2ccccc21)C(=O)c1nc2ccccc2s1	0.22		104	> 10000	473		
N=C(N)NCCC[C@H](NC(=O)[C@@H]1CCCN1C(=O)OCC1c2ccccc2-c2ccccc21)C(=O)c1nc2ccccc2s1	0.5		391	> 10000	782		
N=C(N)NCCC[C@H](NC(=O)[C@H](CCC(N)=O)NC(=O)OCC1c2ccccc2-c2ccccc21)C(=O)c1nc2ccccc2s1	0.65		116	6830	179		
CC(C)[C@H](NC(=O)OCC1c2ccccc2-c2ccccc21)C(=O)N[C@@H](CCCNC(=N)N)C(=O)c1nc2ccccc2s1	18		125	4630	6.9		
N=C(N)NCCC[C@H](NC(=O)OCC1c2ccccc2-c2ccccc21)C(=O)N[C@@H](CCCNC(=N)N)C(=O)c1nc2ccccc2s1	3.9		102	8630	26		
N=C(N)NCCC[C@H](NC(=O)[C@H](Cc1ccc(O)cc1)NC(=O)OCC1c2ccccc2-c2ccccc21)C(=O)c1nc2ccccc2s1	25		256	2960	10		
N=C(N)NCCC[C@H](NC(=O)[C@H](Cc1c[nH]c2ccccc12)NC(=O)OCC1c2ccccc2-c2ccccc21)C(=O)c1nc2ccccc2s1	294	1	302	3200	1		
CC(=O)N[C@@H](CCCCN)C(=O)N[C@@H](CCC(N)=O)C(=O)N[C@@H](CC(C)C)C(=O)N[C@@H](CCCNC(=N)N)C(=O)c1nc2ccccc2s1		6.1					
C[C@H](NC(=O)OCC1c2ccccc2-c2ccccc21)C(=O)N[C@@H](CCCNC(=N)N)C(=O)c1nc2ccccc2s1	0.36		240	7980	667		
N=C(N)NCCC[C@H](NC(=O)[C@H](Cc1cnc[nH]1)NC(=O)OCC1c2ccccc2-c2ccccc21)C(=O)c1nc2ccccc2s1	11		226	6120	21		

Now from value to compound, other results behind:

Ki [1] [nM]	Ratio Ki(app) (Homo sapiens [2])	Ki (Serine protease hepsin [3]) [nM]	Ki [4] [nM]	SMILES	Ratio Ki(app) (Homo sapiens [5])	IC50 (Serine protease hepsin [6]) [nM]	inhibition (Serine protease hepsin [7])
294	3	98	> 10000	N=C(N)NCCC[C@H](NC(=O)[C@H](CC(=O)O)NC(=O)OCC1c2ccccc2-c2ccccc21)C(=O)c1nc2ccccc2s1			
4.9		555	> 10000	N=C(N)NCCC[C@H](NC(=O)[C@H](CO)NC(=O)OCC1c2ccccc2-c2ccccc21)C(=O)c1nc2ccccc2s1	113		
	62		4770	N=C(N)NCCC[C@H](NC(=O)[C@H](CC(N)=O)NC(=O)OCC1c2ccccc2-c2ccccc21)C(=O)c1nc2ccccc2s1		92	Active
253	3.8	67	468	CC(C)C[C@H](NC(=O)OCC1c2ccccc2-c2ccccc21)C(=O)N[C@@H](CCCNC(=N)N)C(=O)c1nc2ccccc2s1			
271	1.5	180	> 10000	C[C@@H](O)[C@H](NC(=O)OCC1c2ccccc2-c2ccccc21)C(=O)N[C@@H](CCCNC(=N)N)C(=O)c1nc2ccccc2s1			
486	2.1	228	4300	CC[C@H](C)[C@H](NC(=O)OCC1c2ccccc2-c2ccccc21)C(=O)N[C@@H](CCCNC(=N)N)C(=O)c1nc2ccccc2s1			
5.4		227		CSCC[C@H](NC(=O)OCC1c2ccccc2-c2ccccc21)C(=O)N[C@@H](CCCNC(=N)N)C(=O)c1nc2ccccc2s1			
